NR2E3 ag-1 = activates human photoreceptor nuclear receptor NR2E3; GST-NR2E3/biotin-RetCOR TR-FRET, 1536-well; actives 0.12% (n = 320,000); AID 2300; inhibition of corepressor binding, % at 4.78 µM;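 active means percent inhibition above the cutoff of mean plus 3 SD of all tested compounds, set per screening campaign, cut at about 20% in these data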
Target sequence (Q9Y5X4 whole entry, looked up): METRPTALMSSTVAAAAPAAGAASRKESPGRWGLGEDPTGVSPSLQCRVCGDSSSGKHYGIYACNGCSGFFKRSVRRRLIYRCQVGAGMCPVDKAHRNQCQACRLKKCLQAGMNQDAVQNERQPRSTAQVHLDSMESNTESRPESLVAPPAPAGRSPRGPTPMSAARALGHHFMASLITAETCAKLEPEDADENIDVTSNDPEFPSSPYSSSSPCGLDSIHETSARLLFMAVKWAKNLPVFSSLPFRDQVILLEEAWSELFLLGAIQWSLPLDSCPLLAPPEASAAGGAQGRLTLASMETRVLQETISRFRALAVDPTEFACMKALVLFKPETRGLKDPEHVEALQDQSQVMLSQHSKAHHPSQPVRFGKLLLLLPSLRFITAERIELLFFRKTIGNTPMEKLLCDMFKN
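System: GST-NR2E3 and biotin-RetCOR proteins; probe or stimulus: 7 nM biotin-RetCOR; doses: compound at 4.8 µM, single dose; schedule: Compound–protein incubation for 5 h at 4 °C; detection: time-resolved FRET; read-out: percent inhibition; controls: biotin wells as high control, 0.6% DMSO wells as low control; format: 1536-well plates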
aDG glyco act = alpha-DG glycosylation activation | Pro5-aDG cells, alpha-DG glycosylation AlphaScreen (IIH6); 0% Pro5, 100% B10-LARGE cell signal | activation, % at 10 µM | actives 0.22% (n = 360,000) | AID 624168;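 active means activation of at least 8% versus controls, or a plate z-score of at least 8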;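 further: Pro5 are CHO cells carrying HIG-tagged alpha-DG that lacks glycosylation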
MPTP inh = permeability transition pore inhibition | AID 602449 | isolated mouse mitochondria, Ca2+ swelling absorbance, 30 min | inhibition, % at 10 µM | actives 1.4% (n = 360,000);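 active means inhibition of 50% or more, scaled per plate between neutral and stimulator controls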
697 NFkB inh = inhibitors of the PMA/ionomycin-induced NF-kB reporter in 697 B cells; inhibition, % at 4 µM; actives 0.33% (n = 330,000); 697 B-cell NF-kB luciferase reporter, 16 h; in the data active means inhibition above about 35%
Jurkat NFkB inh = inhibitors of the PMA/ionomycin-induced NF-kB reporter in Jurkat cells. PMA/ionomycin-induced NF-kB luciferase reporter, luminescence. inhibition, % at 4 µM. actives 0.53% (n = 330,000). AID 435003; in the data active means inhibition above about 50%
NR2E3 ag-2 = activates human NR2E3 receptor; Q9Y5X4; CHO-S Gal4-NCOR/VP16-NR2E3 two-hybrid, luciferase; inhibition of corepressor binding, % at 3.98 µM; actives 0.35% (n = 360,000); AID 602229;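 active means inhibition above the mean of all tested compounds plus 3 SD, cut at about 70% in these data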;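 further: higher means lower luciferase signal from less NR2E3 corepressor binding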
MPTP counter = mitochondrial membrane potential, counter-screen; shares compounds with MPTP inh; isolated mitochondria, Rhodamine 123 fluorescence; actives 78% (n = 5,000); AID 624504; inhibition, % at 10 µM; in the data active means inhibition above about 22%
aDG conf = alpha-DG glycosylation activation, confirmation | actives 17% (n = 600) | activation, % at 10 µM (by protocol) | shares compounds with aDG glyco act | Pro5-aDG cells, IIH6 AlphaLISA; scaled to LARGE-overexpressing B10 cells as 100%;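 active means activation of at least 7% in one or more replicates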;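 further: cells exposed to compound for two days before detection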
Large screens that a line does not name were inactive (follow-up assays come after a bar, where shown); ! = not confirmed by another sample. In the library only some 2.4% were active in any assay of this set; here they are far more common.

CCOC(=O)c1cccc(NC(=O)CSc2nc3cccnc3n2C)c1	MPTP inh 73.2 | MPTP counter 28.8
Nc1ccc(CNC(=O)c2cc3cc(Cl)ccc3nc2N)cc1	none (no result: NR2E3 ag-1, 697 NFkB inh, Jurkat NFkB inh, NR2E3 ag-2)
CN(c1ccccc1)S(=O)(=O)c1ccc(C(=O)NCc2cccs2)cc1	aDG glyco act 2.5 | aDG conf inactive
Cc1cc(C)n(-c2nc(SCCN3CCOCC3)c3c4c(sc3n2)CCCC4)n1	aDG glyco act 2.6 (no result: NR2E3 ag-1, 697 NFkB inh, Jurkat NFkB inh) | aDG conf inactive
C/C=C/c1ccc(OCCCNC2CCCC2)c(OC)c1	aDG glyco act 9.6 | aDG conf 11.6
CC(=O)c1ccc(N2CCC(c3cc(-c4ccc(Cl)cc4Cl)n[nH]3)CC2)c([N+](=O)[O-])c1	aDG glyco act 8.8, MPTP inh 73.6 | MPTP counter 68.1 | aDG conf inactive
CCn1c(CC(=O)Nc2ccccc2C)nnc1SCC(=O)NC1CCCC1	none
COc1cccc2c1CCC1=CC(=O)CCC12C (stereo unspecified)	none (no result: NR2E3 ag-1, 697 NFkB inh, Jurkat NFkB inh)
CC(C)Cc1nnc(NC(=O)CCC(=O)NC2CCCC2)s1	none
O=C(Nc1ccon1)Nc1ccccc1C(F)(F)F	none
C=CCc1c(C)nc(C)nc1N/N=C/c1ccc(N(C)C)cc1	aDG glyco act 6.3 | aDG conf inactive
Cc1ccn2c(NC3CCCCC3)c(-c3cccc(SC4CCCCC4)c3)nc2c1	aDG glyco act 5.7! (no result: NR2E3 ag-1) | aDG conf inactive
O=C(CN(c1ccccc1)S(=O)(=O)c1ccccc1[N+](=O)[O-])N1CCCC1	none
O=C(CCc1ccccc1)NC(NC(=S)Nc1cccc(Cl)c1)C(Cl)(Cl)Cl (stereo unspecified)	aDG glyco act 7.2, MPTP inh 94.3 | MPTP counter 78.1 | aDG conf inactive
CC(=O)c1nc(N2C(=O)CC(Cc3ccc(C)cc3)C2=O)sc1C (stereo unspecified)	none
Cc1cccc(NC(=S)N(CCCN2CCCC2)Cc2cccn2Cc2ccc(Cl)cc2)c1	aDG glyco act 2.8 | aDG conf 11
CN(C(=O)CSc1ncnc2ccccc12)C1CCS(=O)(=O)C1 (stereo unspecified)	aDG glyco act 4.5 | aDG conf inactive
C=CCNCC(=O)N1N=C(c2ccc3ccccc3c2)CC1c1ccc(OC)cc1 (stereo unspecified)	aDG glyco act 5.8 | aDG conf inactive
CC1Sc2ccc(C(=O)NCc3ccccn3)cc2NC1=O (stereo unspecified)	aDG glyco act 5.5 | aDG conf inactive
COc1ccc(CCN(C)C(=O)c2cc(-c3ccccc3)nc3ccc(C)cc23)cc1OC	aDG glyco act 7.8 | aDG conf inactive
CCN1CCN(C(=O)CN(CC)S(=O)(=O)c2ccc3ccccc3c2)CC1	none
OCCC1CN(Cc2cn[nH]c2C2CCCCC2)CCN1C1CCCC1 (stereo unspecified)	none
CCOC(=O)N1CCN(CC(c2ccccc2)c2ccccc2)CC1	none
COc1ccc(NC(=O)Cn2c(C)cc(=O)c3ccccc32)cc1	aDG glyco act 7.8, MPTP inh 60.7 | MPTP counter 41.2 | aDG conf inactive
O=C(C1CCN(S(=O)(=O)c2ccc(Cl)c(C(F)(F)F)c2)CC1)N1CCC1	none
Cc1ccccc1CSc1nnc([C@@H]2CCCN2)o1	aDG glyco act 4.8 | aDG conf inactive
COCC(C)N=C1NN=C(c2cc(C)n(Cc3ccccc3Cl)c2C)CS1 (stereo unspecified)	aDG glyco act 5.6, MPTP inh 78.9 | MPTP counter 83.2 | aDG conf inactive
CC(C)c1ccc(NC2CCCN(C(=O)CN3C(=O)CSC3=O)C2)cc1 (stereo unspecified)	none
CCN1CCN(C(=O)CCCCCn2c(=O)[nH]c3cc(C(=O)OC)ccc3c2=O)CC1	none
Cc1cc(SCC(=O)NC2CCCCC2)nc2ccccc12	none
Cc1cc(NC2=CC(=O)C(=O)c3ccccc32)no1	aDG glyco act 13.8 (no result: NR2E3 ag-1, 697 NFkB inh, Jurkat NFkB inh) | aDG conf 15.8
Cc1cccc(Nc2nc(-c3c(C)nc4ccccn34)cs2)c1	aDG glyco act 4.4, MPTP inh 85.7, NR2E3 ag-2 78.1 | MPTP counter 76.1 | aDG conf inactive
CN(CC(=O)Nc1cccc(F)c1)C(=O)c1ccc(N2C(=O)c3ccccc3C2=O)cc1	aDG glyco act 5.1 | aDG conf inactive
Brc1ccccc1OCCCCn1cnc2ccccc21	aDG glyco act 10.4, MPTP inh 84.9 | MPTP counter 90.5 | aDG conf inactive
O=S(=O)(c1cc(C(F)(F)F)ccc1Cl)N1CCCCCC1	none
CCc1ccc(N(C(=O)CNC(=O)c2ccco2)C(C(=O)NC2CCCC2)c2cccnc2)cc1 (stereo unspecified)	none
O=C1NC2CCc3nc4ccccc4c(=O)n3C2=Nc2ccccc21 (stereo unspecified)	none
CSc1nc(Oc2ccc(F)cc2F)cc(C(F)(F)F)n1	none
CN(C)CCCNC(=O)C[C@H]1C[C@H](C(=O)N2CCCCC2)[C@@]2(C)c3[nH]c4cc(CCC(=O)N(C)C)ccc4c3CCN2C1=O	none (no result: NR2E3 ag-1, Jurkat NFkB inh)
NS(=O)(=O)c1cccc(NC(=O)c2ccccc2NS(=O)(=O)c2ccc(F)cc2)c1	none
O=C(Cc1csc(NC(=O)Nc2ccc(Cl)cc2)n1)NCc1ccccn1	none
O=C(COc1ccc(-c2ccccc2)cc1)Nc1cccnc1	aDG glyco act 4.6, MPTP inh 87.4 | MPTP counter 101.7 | aDG conf inactive
COc1cc(NC(=O)Cn2cnc(S(=O)(=O)N3CCOCC3)c2)cc(OC)c1OC	none
COCCN1CCC(CNCc2cn(-c3cc(C)ccc3C)nc2-c2ccccc2)C1 (stereo unspecified)	aDG glyco act 7.8 | aDG conf 8.6
COc1ccccc1C1CCN(C(=O)c2ccco2)CC1	none
O=C1C2C3CCC(C3)C2C(=O)N1c1ccc(OS(=O)(=O)c2ccccc2)cc1 (stereo unspecified)	aDG glyco act 2.8 | aDG conf inactive
CCn1c(SCC(=O)NC2(C#N)CCCCC2)nc2ccccc2c1=O	aDG glyco act 4.0 | aDG conf inactive
CC(c1ccccc1)C1C(C#N)=C(N)SC(N)=C1C#N (stereo unspecified)	none
COc1cc(CNC(=O)Nc2nc(C(N)Cc3ccc(Cl)cc3)cs2)cc(OC)c1OC (stereo unspecified)	aDG glyco act 5.8 (no result: NR2E3 ag-1, 697 NFkB inh, Jurkat NFkB inh) | aDG conf 5.9
CN(Cc1cc2ccccc2[nH]c1=O)C(=O)COc1ccccc1	none

Assay outcomes: PubChem, several laboratories
